Bioassay records as filed in PubChem BioAssay.
Ba/F3 V617F tox: lowers viability of Ba/F3 cells expressing EpoR and JAK2V617F; ATP luminescence; inhibition, % at 5.6 µM; 1.1% of 220,000 active;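 active = inhibition above the campaign mean plus 3 SD over all tested compounds, cut at about 24% in these data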;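 also: cytokine-independent growth of Ba/F3 cells driven by EpoR plus mutant JAK2; 0% = DMSO-treated cells and 100% = JAK inhibitor I control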
bCat nuc transl: beta-catenin nuclear translocation modulation. AID 1665. HeLa beta-catenin nuclear translocation, immunofluorescence imaging. nuclear translocation activity, % at 5 µM. 0.3% of 190,000 active;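 active = nuclear translocation activity above 50% at 5 µM, with a well cell count of 50 or more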;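 also: per-cell ratio of nuclear to cytoplasmic median beta-catenin stain intensity; plate controls were DMSO negative control for no effect and GSK-3 inhibitor IX positive control for full effect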
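Read-out: Nuclear/cytoplasmic beta-catenin signal ratio, % activation | Assay system: Human HeLa cell line | Times: 24 h compound exposure at 37°C, 5% CO2 | Signal: Fluorescence imaging of beta-catenin antibody stain plus DAPI | Dosing: 5 µM primary, 0.02–20 µM confirmation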
IEC-6 cytotox: IEC-6 cytotoxicity, counter-screen for KLF5 inhibitors. luminescence viability. inhibition, % at 5 µM. 0.78% of 290,000 active; in the data active = inhibition above about 22%;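 also: 0% = plate median of test compound wells and 100% = cytotoxic reference compound wells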
BaF3 tox: counter-screen for JAK2V617F inhibitors: parental Ba/F3 viability inhibitors. 1.1% of 220,000 active. CellTiter-Glo ATP luminescence. AID 1486. inhibition, % at 5.6 µM;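 active = inhibition above a per-campaign cutoff, the mean inhibition of all tested compounds plus 3 SD, cut at about 27% in these data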;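 also: 0% = DMSO wells and 100% = JAK Inhibitor I control wells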
APP transl inh: APP translation inhibition. inhibition, % at 2 µM. SH-SY5Y APP 5'UTR-luciferase reporter, luminescence. 0.82% of 190,000 active. AID 1285;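 active = inhibition above a set limit, derived from the sample mean plus 3 SD, cut at about 45% in these data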
MT stabilizer: microtubule stabilizers in HeLa cells; HeLa tubulin immunostaining HCS, 24 h; share of cells brighter than vehicle mean+2SD; % tubulin-high responders, % at 10 µM; 0.83% of 200,000 active;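 active = plate Z-score above 3 for both tubulin-high and condensed-nucleus cell shares, with cell loss under 80%, at 10 µM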;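 also: anti alpha tubulin signal scored within the nucleus-defined area of each cell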
* marks the source's active call; other numbers are inactive results; x = no result shown. Only some compounds are listed: those with a hit (about 2.2% of all), similar ones and a draw of the others.

SMILES	Ba/F3 V617F tox	bCat nuc transl	IEC-6 cytotox	BaF3 tox	APP transl inh	MT stabilizer
COc1ccc(C(CNC(=O)c2ccc(NS(=O)(=O)c3cccc([N+](=O)[O-])c3)cc2)N2CCOCC2)cc1 (centres undefined)	x	x	-0.6	x	x	x
C(=C\c1ccccc1)/CSc1nnc(-c2cnccn2)n1Cc1ccco1	3.8	56.4*	3.2	4.8	-18.4	4.7
O=C(CCc1ccccc1)NCc1ccc2c(c1)OCO2	x	x	2.6	x	x	x
O=C(OCc1nc2ccccc2s1)C1CCN(S(=O)(=O)c2cccs2)CC1	1.5	-3.4	-1.1	96.2*	-29.4	4.7
O=c1[nH]c(CN2CCN(S(=O)(=O)c3ccccc3C(F)(F)F)CC2)nc2sc3c(c12)CCCC3	4.6	-0.8	-1.0	8.2	-13.6	3.6
Cc1cccc(C(=O)NNC(=S)NC(=O)c2cccs2)c1	x	x	17.0	x	x	x
COc1ccc(OC)c(-n2nnnc2SCC(=O)N2CCN(C(=O)c3ccco3)CC2)c1	0.8	4.7	0.2	41.2*	3.4	0.9
COc1cc(Cl)ccc1OCc1cc(C(=O)N2C[C@]3(C)C[C@H]2CC(C)(C)C3)no1	x	x	4.6	x	x	x
O=C(CCC(=O)N1CCCC1)N1CCCC1	x	x	-1.6	x	x	x
O=C(OCn1ncc(Cl)c(Cl)c1=O)c1cccc(C(F)(F)F)c1	4.0	-0.4	4.0	-3.3	44.3	1.9
Cc1nc2ccccc2c2oc(C(=O)NCCCN3CCCC(C)C3)cc12 (centres undefined)	x	x	1.9	x	x	x
N#Cc1c(Cl)nsc1NC(=O)c1ccccc1	29.0*	9.1	12.9	39.5*	1.9	3.2
CCc1nnc(NC(=O)/C=C/c2ccco2)s1	0.8	-2.6	6.3	2.2	-43.9	3.9
O=C(Nc1nc(-c2ccccn2)cs1)C1CC1	-0.9	3.0	2.5	3.3	-2.9	6.8
CC(/C=C1\SC(=O)N(CCCC(=O)O)C1=O)=C\c1ccccc1	2.9	-4.2	-4.0	2.8	78.5*	3.5
CC(C)OC(=O)c1cc(C(=O)c2cc(Br)ccc2O)coc1=N	-0.2	-0.5	0.9	0.0	-1.4	2.7
O=C1C2C3c4ccccc4C(c4ccccc43)C2C(=O)N1c1ccncc1 (centres undefined)	66.2*	-0.4	-2.7	70.8*	21.7	4.2
COc1ccc(CCNc2ncnc3c2oc2ccccc23)cc1OC	51.3*	-0.6	18.3	62.2*	12.2	1.4
CCOc1ccccc1NC(=O)c1cc(C(=O)c2cc(Br)ccc2O)coc1=N	3.0	x	3.9	7.4	1.7	11.8*
Cc1nc(NC(=O)c2ccccc2)sc1-c1csc(N)n1	60.7*	8.5	16.7	69.0*	-49.1	6.1
OCCNc1ncnc2c1cnn2Cc1ccccc1	x	x	-2.5	x	x	x
Cc1nc2ncccn2c1-c1csc(Nc2ccccc2)n1	-0.8	4.9	4.3	2.5	6.0	19.0*
Cc1ccccc1-n1cnc2cc(NCc3cccs3)ccc21	-1.2	15.3	-3.9	6.3	-12.3	27.4*
Cc1ccc(C)c(N2CC(C(=O)Nc3nccs3)CC2=O)c1 (centres undefined)	x	x	2.0	x	x	x
C#CCOCCOCCOCCNc1nc(N2CCN(C(=O)[C@H](Cc3ccc(O)cc3)n3cc(CCO)nn3)CC2)nc(N2CCN(C(=O)[C@H](Cc3ccc(O)cc3)n3cc(CCO)nn3)CC2)n1	-3.0	x	-1.9	-0.1	0.2	3.8
SMILES	Ba/F3 V617F tox	bCat nuc transl	IEC-6 cytotox	BaF3 tox	APP transl inh	MT stabilizer
COc1ccc(-c2noc(=O)n2Cc2cc(C)ccc2C)cc1	-3.5	4.2	-1.3	2.3	7.9	11.4*
COc1ccc(-n2c(SCC(=O)Nc3cccc(S(N)(=O)=O)c3)nc3ccccc3c2=O)cc1OC	-0.7	-4.2	-3.5	-3.8	x	x
Cc1cccc(NS(=O)(=O)c2ccc(NC(=O)CN(c3cc([N+](=O)[O-])ccc3C)S(C)(=O)=O)cc2)c1	11.1	3.2	96.9*	11.7	10.7	2.3
Nc1ccc(-c2cnc(-c3ccc(N)cc3)nc2)cc1	8.9	-0.4	6.2	11.7	-126.0	8.4
O=C(N/N=C(\c1ccccc1)c1ccccn1)c1cccc([N+](=O)[O-])c1	99.0*	0.4	89.0*	91.2*	85.2*	3.5
CCOC(=O)c1[nH]c(C)c(CN(C(C)=O)c2ccc(OCC)cc2)c1C	8.1	5.0	32.1*	12.3	-3.4	20.1*
O=S(=O)(NCc1ccccc1)c1ccc(-n2cccn2)cc1	x	x	-0.4	x	x	x
CC(=O)c1ccc(NS(=O)(=O)c2cc(-c3cnc(C4CC4)o3)ccc2C)cc1	x	x	10.7	x	x	x
COc1ccc2ccccc2c1CNC(C)CCc1ccccc1 (centres undefined)	x	x	2.3	x	x	x
Cc1ccccc1NC1=NCC(c2ccc([N+](=O)[O-])cc2)S1 (centres undefined)	-0.9	1.2	-0.8	1.7	-18.9	3.1
Cc1ccc(OC(C)C(=O)N=Nc2c(O)[nH]c3ccc([N+](=O)[O-])cc23)cc1 (centres undefined)	-0.9	-1.1	5.2	1.8	8.4	15.8*
COc1ccccc1C(C)NC(=O)c1ccc(C)o1 (centres undefined)	-1.3	x	6.5	2.8	-0.7	43.7*
O=C1CSc2ccc(C(=O)Nc3cccc(S(=O)(=O)Nc4ccc(Br)cc4)c3)cc2N1	16.8	2.3	3.5	43.9*	6.6	4.2
